Data taken from ChEMBL document CHEMBL5331111, “Synthetic Biology Facilitates Semisynthetic Development of Type V Glycopeptide Antibiotics Targeting Vancomycin-Resistant Enterococcus” (J Med Chem, 2023).
Values after ≈ are worked out from the molar mass of the structure shown.

Columns and labels:
Staphylococcus aureus = assay: Antibacterial activity against Staphylococcus aureus ATCC 33591 assessed as reduction in bacterial growth by Mueller-Hinton broth based assay; format: functional
In short: (§1)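 Broth MIC by standard procedure in Mueller-Hinton broth, for both B. subtilis 168 and S. aureus ATCC 33591.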

[1] = system: Mycolicibacterium smegmatis; assay: Antimycobacterial activity against Mycobacterium smegmatis MC2 155 assessed as inhibition of bacterial growth measured after 2 days by resazurin dye based analysis; format: functional; details: MC2 155, 48 h, time 2 day
In short: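 Strains grown in 7H9 broth with 0.2% glycerol, 10% OADC and 0.05% Tween-80. Inoculum was about 5 × 10^5 CFU/mL, checked by plating on 7H10/OADC agar to be 3–8 × 10^5. Read at 2 days for M. smegmatis and 7 days for M. tuberculosis H37Ra, M. bovis and M. avium. Resazurin 30 μg/mL was then added for one further day. Values are averages of at least two experiments.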

Enterococcus faecium = assay: Antibacterial activity against vancomycin-resistant Enterococcus faecium ATCC 700221 assessed as inhibition of bacterial growth by Mueller-Hinton broth based assay; format: functional
Enterococcus faecalis = assay: Antibacterial activity against vancomycin-resistant Enterococcus faecalis ATCC 51299 assessed as inhibition of bacterial growth by Mueller-Hinton broth based assay; format: functional
Bacillus subtilis = assay: Antibacterial activity against Bacillus subtilis 168 assessed as reduction in bacterial growth by Mueller-Hinton broth based assay; format: functional; in short: as §1
[2] = Cytotoxicity against HEK293 cells assessed as inhibition of cell growth incubated for 48 hrs by Cell-Titer Glo reagent based analysis; format: toxicity; details: human
In short: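 HEK293 cells seeded at 7500 cells/well in DMEM with 10% FBS, 2 mM glutamine and pen/strep, and left 18 h at 37 °C under 5% CO2. Compound then added at 1% final DMSO and incubated 48 h. Viability read by CellTiter-Glo luminescence and normalized to DMSO-only wells. Curves fitted by 4PL constrained to 0–1.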

[3] = Hemolytic activity in human RBC incubated for 1 hr by absorbance based analysis; format: toxicity, cell-based, Erythrocyte; details: red blood cells (erythrocytes)
In short: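 Human K2-EDTA blood RBCs washed twice in 150 mM NaCl, resuspended in PBS pH 7.4, then diluted 1:50. Incubated with compound at 1% final DMSO for 1 h at 37 °C and pelleted at 500g for 5 min. Supernatant absorbance read at 540 nm. Controls were DMSO-only and a Triton X-100 dilution series (20% to 0.02%).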

Compound | MIC (Staphylococcus aureus) [µg/mL] | MIC [1] [µg/mL] | MIC (Enterococcus faecium) [µg/mL] | MIC (Enterococcus faecalis) [µg/mL] | MIC (Bacillus subtilis) [µg/mL] | IC50 at 48 h [2] [µg/mL] | IC50 at 1 h [3] [µg/mL]
CN1C(=O)[C@@H]2NC(=O)[C@@H]3NC(=O)[C@@H](c4ccc(O)cc4)NC(=O)[C@H](NC(=O)Cc4ccc(O)cc4)Cc4c[nH]c5cc(ccc45)-c4cc3cc(c4O)Oc3ccc(cc3)C[C@H]1C(=O)N[C@@H](C(=O)NCCC[N+](C)(C)C)c1ccc(O)c(c1)Oc1ccc2cc1 | > 128 | 0.5 | 4 | 16 | 4 | > 256 | > 256
CN1C(=O)[C@@H]2NC(=O)[C@@H]3NC(=O)[C@@H](c4ccc(O)cc4)NC(=O)[C@H](NC(=O)C(NC(=O)CCCCCN)c4ccc(O)cc4)Cc4c[nH]c5cc(ccc45)-c4cc3cc(c4O)Oc3ccc(cc3)C[C@H]1C(=O)N[C@@H](C(=O)O)c1ccc(O)c(c1)Oc1ccc2cc1 (stereo partly drawn) | 8 (≈ 6.48 µM) |  |  |  |  | > 256 | > 256
CN1C(=O)[C@@H]2NC(=O)[C@@H]3NC(=O)[C@@H](c4ccc(O)cc4)NC(=O)[C@H](NC(=O)C(Nc4ccsc4)c4ccc(O)cc4)Cc4c[nH]c5cc(ccc45)-c4cc3cc(c4O)Oc3ccc(cc3)C[C@H]1C(=O)N[C@@H](C(=O)O)c1ccc(O)c(c1)Oc1ccc2cc1 (stereo partly drawn) | 4 (≈ 3.32 µM) | > 128 | 8 (≈ 6.65 µM) | 4 (≈ 3.32 µM) | 1 (≈ 0.831 µM) |  | 
CCCCCCNC(C(=O)N[C@@H]1Cc2c[nH]c3cc(ccc23)-c2cc3cc(c2O)Oc2ccc(cc2)C[C@H]2C(=O)N[C@@H](C(=O)O)c4ccc(O)c(c4)Oc4ccc(cc4)[C@@H](NC(=O)[C@@H]3NC(=O)[C@@H](c3ccc(O)cc3)NC1=O)C(=O)N2C)c1ccc(O)cc1 (stereo partly drawn) |  |  | 4 (≈ 3.32 µM) | 4 (≈ 3.32 µM) |  | > 256 | > 256
CN1C(=O)[C@@H]2NC(=O)[C@@H]3NC(=O)[C@@H](c4ccc(O)cc4)NC(=O)[C@H](NC(=O)C(Nc4ccc(Br)cc4)c4ccc(O)cc4)Cc4c[nH]c5cc(ccc45)-c4cc3cc(c4O)Oc3ccc(cc3)C[C@H]1C(=O)N[C@@H](C(=O)O)c1ccc(O)c(c1)Oc1ccc2cc1 (stereo partly drawn) | 4 (≈ 3.13 µM) | > 128 | 8 (≈ 6.27 µM) | 8 (≈ 6.27 µM) | 2 (≈ 1.57 µM) |  | 
CN1C(=O)[C@@H]2NC(=O)[C@@H]3NC(=O)[C@@H](c4ccc(O)cc4)NC(=O)[C@H](NC(=O)C(Nc4cc(O)cc(O)c4)c4ccc(O)cc4)Cc4c[nH]c5cc(ccc45)-c4cc3cc(c4O)Oc3ccc(cc3)C[C@H]1C(=O)N[C@@H](C(=O)O)c1ccc(O)c(c1)Oc1ccc2cc1 (stereo partly drawn) | 4 (≈ 3.25 µM) | > 128 | 16 (≈ 13 µM) | 4 (≈ 3.25 µM) | 1 (≈ 0.814 µM) |  | 
CN(C)CCCNCCCNC(=O)[C@@H]1NC(=O)[C@@H]2Cc3ccc(cc3)Oc3cc4cc(c3O)-c3ccc5c(c[nH]c5c3)C[C@@H](NC(=O)Cc3ccc(O)cc3)C(=O)N[C@H](c3ccc(O)cc3)C(=O)N[C@H]4C(=O)N[C@@H](C(=O)N2C)c2ccc(cc2)Oc2cc1ccc2O | > 128 | 1 (≈ 0.802 µM) | 2 (≈ 1.6 µM) | 16 (≈ 12.8 µM) | 8 (≈ 6.41 µM) |  | 
CN1C(=O)[C@@H]2NC(=O)[C@@H]3NC(=O)[C@@H](c4ccc(O)cc4)NC(=O)[C@H](NC(=O)C(N)c4ccc(O)cc4)Cc4c[nH]c5cc(ccc45)-c4cc3cc(c4O)Oc3ccc(cc3)C[C@H]1C(=O)N[C@@H](C(=O)NCCCN)c1ccc(O)c(c1)Oc1ccc2cc1 (stereo partly drawn) |  |  | 1 (≈ 0.849 µM) | 4 (≈ 3.4 µM) |  | > 256 | > 256
